Key:
[1] = target: T1, ENT1 (Homo sapiens, UniProt Q99808); test: Inhibition of ENT1-mediated [3H]-uridine uptake in HAP1 ENT2-KO cells; type: cell-based; details: 10 µM TKI; for % inhibition of ENT1 activity (mean ± SD): HAP1-ENT2 KO cells, [3H]-uridine uptake 5 min at 37 °C; for ENT1 inhibitor class / Effect on ENT1 activity (in words): HAP1 ENT2-KO cells
T1 sequence (Q99808 1-456): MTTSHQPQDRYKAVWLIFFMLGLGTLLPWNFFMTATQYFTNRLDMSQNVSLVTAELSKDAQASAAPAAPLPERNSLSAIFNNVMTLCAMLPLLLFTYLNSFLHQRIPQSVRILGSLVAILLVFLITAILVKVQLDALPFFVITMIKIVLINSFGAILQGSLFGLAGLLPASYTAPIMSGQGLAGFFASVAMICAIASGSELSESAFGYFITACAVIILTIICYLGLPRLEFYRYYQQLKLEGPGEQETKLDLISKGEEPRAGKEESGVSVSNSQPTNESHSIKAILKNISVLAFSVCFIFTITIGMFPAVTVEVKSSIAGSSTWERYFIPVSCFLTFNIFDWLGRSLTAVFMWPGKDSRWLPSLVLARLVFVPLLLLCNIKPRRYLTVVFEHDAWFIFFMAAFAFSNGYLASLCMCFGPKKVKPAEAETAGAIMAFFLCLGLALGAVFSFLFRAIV

[2] = target: T1, ENT1; test: Prediction of in vivo ENT1 inhibition; details: predicted if Imax,u/IC50 ≥ 0.1
How it was run: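 Unbound peak plasma level (Imax,u) was obtained from literature Cmax and unbound fraction and divided by in vitro ENT1 IC50. Inhibition was predicted when the ratio was ≥ 0.1, following FDA drug-interaction guidance.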

[3] = Maximum plasma concentration of TKIs; type: in vivo; details: from Cmax and fu
[4] = target: T2, ENT2 (Homo sapiens, UniProt Q14542); test: Prediction of in vivo ENT2 inhibition; details: Imax,u/IC50 greater than 0.1
T2 sequence (Q14542 1-456): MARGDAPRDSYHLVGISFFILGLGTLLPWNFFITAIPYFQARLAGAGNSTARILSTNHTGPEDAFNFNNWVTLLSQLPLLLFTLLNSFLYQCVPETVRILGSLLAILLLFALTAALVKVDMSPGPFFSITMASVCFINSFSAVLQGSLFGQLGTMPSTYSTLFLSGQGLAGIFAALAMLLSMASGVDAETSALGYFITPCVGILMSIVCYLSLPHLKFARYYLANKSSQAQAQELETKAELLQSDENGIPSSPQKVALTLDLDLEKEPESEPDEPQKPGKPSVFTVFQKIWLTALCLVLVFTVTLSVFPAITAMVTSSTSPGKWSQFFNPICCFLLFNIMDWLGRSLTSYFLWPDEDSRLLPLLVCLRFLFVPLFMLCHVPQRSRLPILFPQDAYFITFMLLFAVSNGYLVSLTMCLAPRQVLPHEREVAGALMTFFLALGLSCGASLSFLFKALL
How it was run: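 Imax,u from literature Cmax and unbound fraction was divided by ENT2 IC50, using the FDA guidance threshold of 0.1. […] Uptake was counted by scintillation, normalised to protein, and fitted to a four-parameter logistic curve; three independent assays.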

[5] = tested on: ENT1/ENT2; test: Lorlatinib accumulation assay in HAP1 wild-type, ENT1-KO and ENT2-KO cells; type: cell-based, human; details: 10 µM lorlatinib, ENT1-KO, ENT2-KO cells
How it was run: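 HAP1 wild-type, ENT1-KO and ENT2-KO cells were grown in Iscove's modified Dulbecco's medium with 10% fetal calf serum and penicillin/streptomycin. Cells were exposed to 10 µM test compound for 5 min at 37 °C, without or with 0.1 µM (ENT1) or 100 µM (ENT1/ENT2) NBMPR. They were then washed twice in ice-cold PBS and lysed in distilled water. Lysates underwent acetonitrile extraction, and compound was quantified by LC–MS/MS (C18 column, ESI+).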

[6] = plasma; ref 43-47 (Reference column, one per TKI); cited from earlier work

SMILES | % inhibition of ENT1 activity (mean ± SD) [1] | ENT1 inhibitor class [1] | also measured
CCc1cc2c(cc1N1CCC(N3CCOCC3)CC1)C(C)(C)c1[nH]c3cc(C#N)ccc3c1C2=O [Alectinib, alectinib] | 54.0 ± 4.9 % | moderate (inhibit ENT1 activity by more than 35% but less than 60%) | 
CN(C)C(=O)c1cc2cnc(Nc3ccc(N4CCNCC4)cn3)nc2n1C1CCCC1 [Ribociclib, ribociclib] | 17.8 ± 10.2% |  | Effect on ENT1 activity (in words) [1]: failed to significantly alter ENT1 activity
Cc1cc(Nc2ncc(Cl)c(Nc3ccccc3S(=O)(=O)C(C)C)n2)c(OC(C)C)cc1C1CCNCC1 [Ceritinib, ceritinib] | 26.3 ± 1.7 % | weak (decreased ENT1 activity by less than 35% and can thus be considered as weak ENT1 inhibitors) | Effect on ENT1 activity (in words) [1]: only modestly decrease ENT1 activity
C[C@H]1Oc2cc(cnc2N)-c2c(nn(C)c2C#N)CN(C)C(=O)c2ccc(F)cc21 [Lorlatinib, (10R)-7-amino-12-fluoro-2,10,16-trimethyl-15-oxo-10,15,16,17-tetrahydro-2H-8,4-(metheno)pyrazolo[4,3-h][2,5,11]-benzoxadiazacyclotetradecine-3-carbonitrile] | 86.6 ± 6.4 % | potent (inhibit ENT1 by more than 60%) | Predicted in vivo inhibition [2]: Yes; Imax,u (maximum unbound plasma concentration) [3]: 485 nM; Predicted in vivo inhibition (in words) [4]: should also be clinically relevant; Cellular accumulation of lorlatinib ([5]; 5 min at 37 °C, without or with 0.1 or 100 µM NBMPR): similarly accumulate in HAP1 wild-type, ENT1-KO, and ENT2-KO cells; Substrate for ENT1/ENT2 ([5]; ± NBMPR): not a substrate for either ENT1 or ENT2
CN(C)C/C=C/C(=O)Nc1cc2c(Nc3ccc(F)c(Cl)c3)ncnc2cc1O[C@H]1CCOC1 [Afatinib, afatinib] | 54.5 ± 2.4 % | moderate (inhibit ENT1 activity by more than 35% but less than 60%) | 
COC(=O)c1ccc2c(c1)NC(=O)/C2=C(\Nc1ccc(N(C)C(=O)CN2CCN(C)CC2)cc1)c1ccccc1 [Nintedanib, nintedanib] | 46.9 ± 9.6 % |  | 
COc1cc2nccc(Oc3ccc(NC(=O)C4(C(=O)Nc5ccc(F)cc5)CC4)cc3)c2cc1OC [Cabozantinib, cabozantinib] | 48.8 ± 2.5 % | moderate (inhibit ENT1 activity by more than 35% but less than 60%) | 
CCN1CCN(Cc2ccc(Nc3ncc(F)c(-c4cc(F)c5nc(C)n(C(C)C)c5c4)n3)nc2)CC1 [Abemaciclib, abemaciclib] | 25.0 ± 7.9 % | weak (decreased ENT1 activity by less than 35% and can thus be considered as weak ENT1 inhibitors) | 
CCOc1cc2ncc(C#N)c(Nc3ccc(OCc4ccccn4)c(Cl)c3)c2cc1NC(=O)/C=C/CN(C)C [Neratinib, neratinib] | 61.0 ± 8.5 % | potent (inhibit ENT1 by more than 60%) | Predicted in vivo inhibition [2]: No; Imax,u (maximum unbound plasma concentration) [3]: 1.46 nM; fu (unbound fraction) [6]: 0.01
CCCS(=O)(=O)Nc1ccc(F)c(C(=O)c2c[nH]c3ncc(-c4ccc(Cl)cc4)cc23)c1F [Vemurafenib, vemurafenib] | 27.3 ± 10.9 % | weak (decreased ENT1 activity by less than 35% and can thus be considered as weak ENT1 inhibitors) | 
C[C@@H](Oc1cc(-c2cnn(C3CCNCC3)c2)cnc1N)c1c(Cl)ccc(F)c1Cl [Crizotinib, crizotinib] | 34.7 ± 2.7 % | weak (decreased ENT1 activity by less than 35% and can thus be considered as weak ENT1 inhibitors) | Effect on ENT1 activity (in words) [1]: only modestly decrease ENT1 activity
CN1CCN(c2ccc(C(=O)Nc3n[nH]c4ccc(Cc5cc(F)cc(F)c5)cc34)c(NC3CCOCC3)c2)CC1 [Entrectinib, entrectinib] | 22.9 ± 5.2 % |  | 
COc1cc(N2CCC(N3CCN(C)CC3)CC2)ccc1Nc1ncc(Cl)c(Nc2ccccc2P(C)(C)=O)n1 [Brigatinib, brigatinib] | 52.5 ± 11.1 % | moderate (inhibit ENT1 activity by more than 35% but less than 60%) | 
CNC(=O)c1cc(Oc2ccc(NC(=O)Nc3ccc(Cl)c(C(F)(F)F)c3)c(F)c2)ccn1 [Regorafenib, regorafenib] | 21.4 ± 2.7 % |  | 
CC#CC(=O)N1CCC[C@H]1c1nc(-c2ccc(C(=O)Nc3ccccn3)cc2)c2c(N)nccn12 [Acalabrutinib, acalabrutinib] | 42.6 ± 10.4 % | moderate (inhibit ENT1 activity by more than 35% but less than 60%) | 
COc1cc2nccc(Oc3ccc(NC(=O)NC4CC4)c(Cl)c3)c2cc1C(N)=O [Lenvatinib, lenvatinib] | 63.1 ± 5.9 % | potent (inhibit ENT1 by more than 60%) | Predicted in vivo inhibition [2]: No; fu (unbound fraction) [6]: 0.016
C1=C/COCc2cc(ccc2OCCN2CCCC2)Nc2nccc(n2)-c2cccc(c2)COC/1 [Pacritinib, 11-(2-pyrrolidin-1-yl-ethoxy)-14,19-dioxa-5,7,26-triaza-tetracyclo[19.3.1.1(2,6).1(8,12)]heptacosa-1(25),2(26),3,5,8,10,12(27),16,21,23-decaene] | 61.6 ± 8.1 % | potent (inhibit ENT1 by more than 60%) | Predicted in vivo inhibition [2]: No; Imax,u (maximum unbound plasma concentration) [3]: 247.5 nM; fu (unbound fraction) [6]: 0.011
N#CCC1(n2cc(-c3ncnc4[nH]ccc34)cn2)CN(C2CCN(C(=O)c3ccnc(C(F)(F)F)c3F)CC2)C1 [Itacitinib, itacitinib] | 21.9 ± 13.3 % | weak (decreased ENT1 activity by less than 35% and can thus be considered as weak ENT1 inhibitors) | 
COc1cc2ncnc(Nc3ccc(F)c(Cl)c3)c2cc1NC(=O)/C=C/CN1CCCCC1 [Dacomitinib, dacomitinib] | 43.9 ± 2.3 % | moderate (inhibit ENT1 activity by more than 35% but less than 60%) | 
C[C@@H]1CCN(C(=O)CC#N)C[C@@H]1N(C)c1ncnc2[nH]ccc12 [Tofacitinib, tofacitinib] | 4.8 ± 8.3% |  | Effect on ENT1 activity (in words) [1]: failed to significantly alter ENT1 activity
C=CC(=O)N1CCC[C@@H](n2nc(-c3ccc(Oc4ccccc4)cc3)c3c(N)ncnc32)C1 [Ibrutinib, ibrutinib] | 72.7 ± 1.1 % | potent (inhibit ENT1 by more than 60%) | Predicted in vivo inhibition [2]: No; Imax,u (maximum unbound plasma concentration) [3]: 9.56 nM
C=CC(=O)Nc1cc(Nc2nccc(-c3cn(C)c4ccccc34)n2)c(OC)cc1N(C)CCN(C)C [Osimertinib, osimertinib] | 32.3 ± 11.3 % | weak (decreased ENT1 activity by less than 35% and can thus be considered as weak ENT1 inhibitors) | 
